Out of some 300,000 compounds screened, about 120 (0.04%) were called active. This excerpt belongs to a sample that is enriched for actives. Unmarked numbers belong to inactive results.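 Rule for the calls: active = more than half of replicate wells score below -50%, meaning over 50% inhibition versus plate controls; inconclusive = some replicates but at most half score below -50%; inactive = no replicate scores below -50%.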

Glycogen synthase kinase-3 beta (Homo sapiens), sequence (P49841 whole entry, looked up, the tested form may be a part): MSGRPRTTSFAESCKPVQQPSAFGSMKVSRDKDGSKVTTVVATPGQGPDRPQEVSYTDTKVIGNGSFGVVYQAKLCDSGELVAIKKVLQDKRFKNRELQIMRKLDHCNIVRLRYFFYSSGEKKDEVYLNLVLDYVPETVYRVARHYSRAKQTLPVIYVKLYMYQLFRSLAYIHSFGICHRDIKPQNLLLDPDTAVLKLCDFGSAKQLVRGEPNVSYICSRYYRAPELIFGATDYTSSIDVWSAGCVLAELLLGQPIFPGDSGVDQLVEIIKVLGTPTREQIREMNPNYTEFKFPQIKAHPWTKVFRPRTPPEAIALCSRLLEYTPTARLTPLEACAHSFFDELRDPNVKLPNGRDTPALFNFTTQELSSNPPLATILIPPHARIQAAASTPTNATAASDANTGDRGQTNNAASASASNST

The experiment has as its target Glycogen synthase kinase-3 beta (Homo sapiens) (UniProt P49841). Description: human GSK3beta kinase inhibitors, primary screen, biochemical, cell-free homogeneous, HTS (AID 2097).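 Note: 0% = median DMSO wells and -100% = median GW8510 positive control wells.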 To be noted: GST-GSK3beta kinase, ADP-Glo luminescence, 60 min; at 10 µM; stronger effect = lower value. The gist of the method: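 Assay system: GST-fused GSK3beta enzyme, cell-free / Medium: Tris pH 7.5 buffer with MgCl2, DTT, BSA, heparin / Also added: peptide substrate plus 25 µM ATP (final) / Compound: 10 µM single point / Timing: kinase reaction with compound 60 min at room temperature / Detection: ADP-Glo luminescence / Benchmarks: DMSO neutral wells and GW8510 at 20 µM as positive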
On the technique in general: ADP-Glo turns the ADP formed in a reaction into a luminescent signal.
Turning to `COc1ccccc1NC(=O)CCC(=O)N1CC(C)Oc2ccc(C)cc21` (stereo not given), the activity score (negative = inhibition) was -0.0566%.
Under `Cc1ccn2c(=O)c(NC(=O)c3cccc4ccccc34)c(C)nc2c1` stands -0.598%.
To `CCN(CC)S(=O)(=O)c1ccc2c3c(cccc13)C(=O)S2` belongs -2.37%; to `COc1ccc(OC)c(-c2csc(NC(=O)C3=NNC(=O)CC3)n2)c1`, -0.495%; to `Cc1csc(NC(=O)CSc2nc(=O)cc(N)n2-c2ccc(F)cc2)n1`, 1.17%.
Under `Cc1ccc(C(=O)Nc2nc3ccc(Cl)cc3s2)o1` stands -1.18%; under `CN(CCC1CCOCC1)C(=O)CC1C(=O)NCCN1Cc1cccc(F)c1` (stereo not given), -0.992%; under `Nc1cccnc1Sc1ccccc1`, -4.02%.
In the case of `COc1nc(Oc2ccc(=O)n(C)n2)nc(N(C)C)n1`, the activity score (negative = inhibition) was 0.382%.
Take `CCOc1ccc(NC(=O)c2ccc(NC(=O)CN3C(=O)C(=O)N(CC(C)C)C3=O)cc2)cc1`: the activity score (negative = inhibition) was 0.0927%.
`COc1ccccc1-n1c(=S)[nH]c2c(sc(=S)n2-c2ccc(C)cc2C)c1=O`: the activity score (negative = inhibition) is -0.962%.
As to `CC1CC2=C(CC1/C=N/NC(N)=S)C(C)(C)CCC2` (stereo not given), the activity score (negative = inhibition) was -1.32%.
Under `O=C(C1CC1)N1N=C2CCCCC2C1(O)C(F)(F)F` (stereo not given) stands -1.66%; under `N/C(=N\OC(=O)CCCC(=O)O)c1ncc(C(F)(F)F)cc1Cl`, 1.16%.
For the compound `Cc1ccc(C2SCC(=O)N2c2ccccc2)cc1` (stereo not given), the activity score (negative = inhibition) was -1.18%.
To `CN1C2CCC1/C(=C\c1ccccc1Cl)C(=O)/C2=C\c1ccccc1Cl` belongs 0.435%; to `Cc1ccc([N+](=O)[O-])cc1S(=O)(=O)N1CCCN(C)CC1`, -1.01%.
To `CCS(=O)(=O)N1CCC(N2CCN(c3ccccc3)CC2)CC1` belongs 1%; to `CCS(=O)(=O)c1ccc(-c2cccc(NC(=O)c3ccc(Br)o3)c2)nn1`, 2.73%; to `CC(C)c1ccc(NC(=O)CCN2C(=O)c3ccc([N+](=O)[O-])cc3C2=O)cc1`, -3.13%.
As to `COc1ccc(NC(=O)C2CCC(CNS(=O)(=O)c3csc(C(N)=O)c3)CC2)cc1OC` (stereo not given), the activity score (negative = inhibition) was 2.83%.
Under `Cc1cccc(-c2nc3c(c(SCC(=O)N4CCOCC4)n2)CCCC3)c1` stands -0.852%.
To `Cc1cc(/C=N/Nc2ccc([N+](=O)[O-])cn2)c(C)n1-c1cccc(C(=O)O)c1` belongs -14.7%; to `C[C@H](NC(=O)[C@@H]1Cc2ccccc2CN1C(=O)OC(C)(C)C)C(=O)NC1CCCC1`, 0.0958%; to `Nc1nonc1-n1nnc(C(=O)N/N=C\c2ccncc2)c1CN1CCCCC1`, -94.2% (active).
Consider `CN(C)S(=O)(=O)c1ccc(N2CCCC2)c(C(=O)Nc2ccc(Br)cc2F)c1`, for which the activity score (negative = inhibition) was 3.14%.
Under `Cc1cc(C)c(OCCN2CC(C)OC(C)C2)c(Br)c1` (stereo not given) stands -2.1%; under `O=C1NC(Nc2nc3ccccc3s2)(C(F)(F)F)C(=O)N1C1CCCCC1` (stereo not given), -3.19%; under `C=CCc1cccc(/C=N/NC(=O)COc2ccc(-n3cnnn3)cc2)c1O`, -4.1%.
To `COC(=O)c1c(C(=O)OC)c(-c2cccc(C)c2)n2c1CS(=O)C2` (stereo not given) belongs -0.0395%; to `CCOC(=O)C1=C(CC)Nc2ccccc2N=C1NC(=O)c1cccc(S(=O)(=O)N2CCCC2)c1`, 3.96%.
`Cc1nc(SCC(=O)NC2CCCC2)[nH]c(=O)c1C`: the activity score (negative = inhibition) was 1.74%.
To `CCc1nn(CCCC(=O)Nc2ccc(C)cc2C)c(=O)c2cc3occc3n12` belongs 2.31%.
As to `O=C(NCCNc1ccc([N+](=O)[O-])cc1Cl)c1ccccc1F`, the activity score (negative = inhibition) was -5.43%.
In the case of `O=C(CSc1ccc(-c2ccc(-n3cccn3)cc2)nn1)Nc1ccc([N+](=O)[O-])cc1`, the activity score (negative = inhibition) is -1.44%.
To `CC(C)n1cnc2c(Nc3cccc(Cl)c3)nc(N(CCO)CCCO)nc21` belongs -11.5%.
To `OCCCNc1nccc(-c2cc(Nc3cccc(Cl)c3)ncn2)n1` belongs -98.4% (active).
To `Cc1ccc(C(=O)NC2CCN(C(=O)Nc3ccccc3Cl)CC2)cc1` belongs 2.37%; to `O=C(O)C1CCCN1C1=NS(=O)(=O)c2ccccc21` (stereo not given), 1.84%; to `CN1CCN(/N=C2/C(=O)Nc3ccc([N+](=O)[O-])cc32)CC1`, -63.8% (active).
With `CC(=O)Nc1cccc(C(=O)OCC(=O)c2ccc3c(c2)OCO3)c1`, the activity score (negative = inhibition) is 0.7%.
Under `COc1cc(C(=O)NCc2nnc(SCC(=O)Nc3nc4ccc(C)cc4s3)o2)cc(OC)c1OC` stands -2.02%.
`CCc1cccc(NC(=S)N(CCN(C)C)C2CCN(C(C)C)CC2)c1`: the activity score (negative = inhibition) was 1.7%.
Under `COc1ccc([N+](=O)[O-])cc1NC(=O)COC(=O)/C=C/c1ccco1` stands 1.89%; under `COc1ccc(C)cc1Nc1n[n+](-c2ccccc2)c(-c2cccc(Cl)c2Cl)s1`, 1.38%.
To `O=C(N/N=C/c1cccc(O)c1)c1cc2c(ccc3ccccc32)o1` belongs -3.92%; to `COCCn1c(C)cc(C(=O)CSc2nc3ccccc3c(=O)n2C(C)COC)c1C` (stereo not given), -2.4%; to `CN1CCN(S(=O)(=O)c2ccc(Nc3ccc(F)cc3)nc2)CC1`, 2.53%.
Under `COc1ccc(C2OCC3(CO2)SC(=O)NC3=O)cc1OC` (stereo not given) stands -1.61%; under `O=C(Nc1cccc(Cl)c1)Nc1ccccc1NS(=O)(=O)c1cccs1`, 1.54%.
With `CCC(C)(C)NC(=O)C(c1cccc(OC)c1OC)N(CC(C)C)C(=O)CCC(=O)Nc1cc(C)on1` (stereo not given), the activity score (negative = inhibition) is -2.19%.
Under `COc1ccc(C(=O)NC(C)Cn2nc(C)cc2C)cc1OC1CCN(C(C)=O)CC1` (stereo not given) stands -1.16%.
As to `COc1ccc(CNS(=O)(=O)c2cc3c4c(c2)CCN4C(=O)CC3)cc1`, the activity score (negative = inhibition) was 0.199%.
As for `O=C1CCN(CCc2ccccc2)CCN1CCOc1ccccc1`, the activity score (negative = inhibition) was 3.91%.
Under `COC(=O)c1ccc(CNC(=O)C2CCC(=O)N(Cc3cccc(F)c3)C2)cc1` (stereo not given) stands -6.3%; under `CC(=O)N1CCSc2ccc(S(=O)(=O)N3CCC(C)CC3)cc21`, 1.34%; under `CN(CC(=O)Nc1ccccc1Cl)C(=O)c1ccccc1SCC(=O)N1CCCC1`, -1.62%.
To `COc1ccc(NC(=O)CCC(=O)N2CCN(S(=O)(=O)c3ccc(C)cc3)CC2)c(OC)c1` belongs -0.163%; to `COc1ccccc1N(C)C(=O)c1cc(S(=O)(=O)N2CCc3ccccc32)cn1C`, 0.131%; to `COc1ccc(-n2nc(C(=O)NCC(=O)N3CCCCCC3)c3ccccc3c2=O)cc1Cl`, -0.439%.
Under `COc1ccc(-c2ccc(OC(=O)NC3CCS(=O)(=O)C3)cc2)cc1` (stereo not given) stands 1.32%; under `COc1ccc(C(=O)Oc2ccc(-c3nnco3)cc2)cc1S(=O)(=O)N1CCOCC1`, 2.99%; under `CCN(CC(=O)Nc1ccccc1C(F)(F)F)C(=O)CSCc1c(C)noc1C`, -1.14%.
`C=CCN1CCN(C(=O)CCCc2ccccc2)CC1`: the activity score (negative = inhibition) was 3.12%.
In the case of `O=S(=O)(NC1CC1)c1ccc(F)c(F)c1`, the activity score (negative = inhibition) was 1.68%.
To `COCc1ccc(C(=O)N2CCc3c([nH]c4ccccc34)C2c2ccccn2)s1` (stereo not given) belongs 1.6%; to `CC(C)(C)c1ccc(C(=O)NNC(=O)Cc2ccccc2)cc1`, -1.05%.
Consider `CCNC(=S)N(CCN(CC)CC)Cc1cc2cc3c(cc2[nH]c1=O)OCCO3`, for which the activity score (negative = inhibition) was 1.49%.
Consider `CCCCn1c(=O)c(CCC(=O)OCC(=O)Nc2ccc(C)c(Cl)c2)nc2ccccc21`, for which the activity score (negative = inhibition) is -3%.
Under `CC(C)Cc1ccc(C(C)C(=N)N)cc1` (stereo not given) stands -0.885%.
Under `COc1ccc(CCC(C)N2CCc3ccccc3C2)cc1` (stereo not given) stands 3.34%.
To `NNC(=O)c1nnn(-c2nonc2N)c1CN1CCCC1` belongs 2.11%; to `COC(=O)c1ccc2c(C(C)(C)O)c(C(C)(C)O)[nH]c2c1`, 0.923%.
As for `COc1ccc(N(Cc2ccc(N(C)C)cc2)C(=O)c2ccc(S(C)(=O)=O)cc2)cc1`, the activity score (negative = inhibition) is 1.2%.
Under `CC(OC(=O)c1ccc(S(=O)(=O)N2CCOCC2)cc1)c1ccccc1` (stereo not given) stands -0.509%; under `CN(Cc1ccccc1)CC(O)COc1ccc(CNCc2cc3ccccc3s2)cc1` (stereo not given), 2.68%; under `COc1ccc2c(c1OC)C(=O)N(c1ccc(O)cc1)C2`, -1.79%.
To `O=[N+]([O-])c1ccccc1S(=O)(=O)Nc1cccc2cccnc12` belongs 0.31%; to `O=C(NCc1ccco1)/C(=C\c1cccc([N+](=O)[O-])c1)NC(=O)c1ccco1`, -2.64%.
As to `COC(=O)[C@@H]1C[C@@]2(O)[C@H](O)[C@H](O)[C@H](O)C[C@H]2N1Cc1ccc(C)s1`, the activity score (negative = inhibition) is 2.63%.
To `O=C(C1CCN(S(=O)(=O)Cc2ccccc2)CC1)N1CCCc2ccccc21` belongs 4.16%.
Take `Cc1cccc(NC(=O)C2CC(=O)OC23CCCC3)c1` (stereo not given): the activity score (negative = inhibition) was 2.08%.
To `O=C(CCN1C(=O)C2C3C=CC(C3)C2C1=O)Oc1ccc2ccccc2c1` (stereo not given) belongs 1.85%; to `O=C(Cc1ccccc1)NCC1OCCc2ccccc21` (stereo not given), 1.24%.
To `CC(=O)N1CCN(S(=O)(=O)c2cccc(C(=O)NC3CCC(C)CC3)c2)CC1` (stereo not given) belongs -4.6%; to `COc1ccccc1C(=O)Nc1ccnn1C1CCN(C(=O)C(C)(C)C)CC1`, -0.909%; to `CCc1nnc(NC(=O)CSCc2cc(=O)n3cc(C)sc3n2)s1`, 1.76%.
With `Nc1nc(CC(=O)CSc2ccc(Cl)cc2)nc(Nc2ccc(F)cc2)n1`, the activity score (negative = inhibition) was 0.55%.
Under `C=C(C)C(=O)O[C@H]1C/C(C)=C\C(=O)/C=C(\C)[C@H](O)[C@@H]2OC(=O)C(=C)[C@@H]21` stands 2.58%; under `CC(C)(C)NC(=O)CSC(=Nc1ccccc1F)NC#N`, 0.51%.

Source of the values: PubChem BioAssay AID2097 (Broad Institute, 2009).
